pIC50: −log10 of the molar value.
Experiments:
RAW264.7 [1] = assay: Antiinflammatory activity against mouse RAW264.7 cells assessed as inhibition of LPS-induced nitric oxide production after 24 hrs by Griess reagent method; type: functional, cell-based; conditions: RAW264.7, 24 h
Outline: (§1)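 RAW 264.7 macrophages seeded at 10^5 cells/well, co-incubated with compound and LPS (1 µg/mL) for 24 h. Nitrite in supernatant measured by Griess reagent: supernatant mixed in turn with 1% sulfanilamide and 0.1% naphthylethylenediamine in 2.5% phosphoric acid, absorbance read at 548 nm. n = 4, mean ± SD; L-nitroarginine as positive control, LPS alone as negative control.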

RAW264.7 [2] = assay: Antiinflammatory activity against mouse RAW264.7 cells assessed as inhibition of LPS-induced nitric oxide production at 1 uM after 24 hrs by Griess reagent method; type: functional; conditions: RAW264.7, 24 h; outline: as §1
RAW264.7 [3] = assay: Cytotoxicity against LPS-stimulated mouse RAW264.7 cells up to 1 uM after 24 hrs by MTT assay; type: cell-based; conditions: raw264.7, 24 h
Outline: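 After supernatant removal for Griess assay, LPS-treated RAW 264.7 cells given fresh medium with 2 mg/mL MTT. Incubated 3 h at 37 °C, 5% CO2. Formazan dissolved in DMSO and absorbance measured at 570 nm.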

Row | pIC50 (RAW264.7 [1]) | SMILES | inhibition at 1 µM (RAW264.7 [2]) [%] | Activity (RAW264.7 [3])
1 | 5.45 | COc1cc([C@H]2c3cc(O)c(OC)cc3C=C(C=O)[C@@H]2CO)ccc1O | 34.4 | Non-toxic
2 | 5.82 | COc1cc(-c2c3c(cc4cc(OC)c(O)cc24)C(=O)NC3)ccc1O [VITEDOAMINE A] | 43.3 | Non-toxic
3 | 6.06 | COc1cc(-c2c3c(cc4cc(OC)c(O)cc24)CNC3=O)ccc1O [VITEDOAMINE B] | 56.2 | Non-toxic
4 | 6.42 | COc1cc([C@H]2c3cc(O)c(O)cc3C=C(C=O)[C@@H]2CO)ccc1O [VITEXDOIN A] | 67 | Non-toxic
5 | 6.70 | COc1cc(-c2cc(C=O)cc3ccc(O)c(OC)c23)ccc1O [VITEXDOIN B] | 80.8 | Non-toxic
6 | 6.24 | COc1cc(-c2c(C=O)ccc3cc(OC)c(O)cc23)ccc1O [VITEXDOIN C] | 61.7 | Non-toxic
7 | 6.89 | COc1cc(-c2c(C=O)c(O)cc3cc(OC)c(O)cc23)ccc1O [VITEXDOIN D] | 91.1 | Non-toxic
8 | 6.82 | COc1cc(-c2cc(C=O)c(O)c3cc(OC)c(O)cc23)ccc1O [VITEXDOIN E] | 84.2 | Non-toxic
9 | 6.30 | COc1cc(-c2cc(C=O)cc3cc(OC)c(O)cc23)ccc1O [VITROFOLAL E] | 63.2 | 
10 | 6.96 | COc1cc(-c2c(O)c(C=O)cc3cc(OC)c(O)cc23)ccc1O [VITROFOLAL F] | 95.8 | Non-toxic

Row | SMILES | pIC50 (RAW264.7 [1]) | inhibition at 1 µM (RAW264.7 [2]) [%] | Activity (RAW264.7 [3])
11 | N=C(NCCC[C@H](N)C(=O)O)N[N+](=O)[O-] [NITROARGININE] | 4.36 | 2.53 | 

From ChEMBL document CHEMBL1154252, “Nitric oxide scavenging lignans from Vitex negundo seeds” (J Nat Prod, 2009)
